Data published in ChEMBL document CHEMBL3792314, “Synthesis, characterization and biological evaluation of benzothiazoles and tetrahydrobenzothiazoles bearing urea or thiourea moieties as vasorelaxants and inhibitors of the insulin releasing process” (Eur J Med Chem, 2016).
One block for each compound: values may come before it.

Columns and labels:
Thoracic aorta [1] = experiment: Vasorelaxant activity in Wistar rat endothelium-intact thoracic aortic rings assessed relaxation of 30 mM KCl-induced contraction; format: functional
Procedure, shortened: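 Endothelium-intact thoracic aortic rings from female Wistar rats (180–220 g), equilibrated 75 min under 1.8–2.0 g tension, pH 7.4, isometric force transducer. After stable 30 mM KCl plateau (about 15 min), cumulative addition at 1, 10, 30, 50, 100 µM, or 0.1–100 µM for some compounds. EC50 = concentration giving 50% relaxation; mean ± SEM of 4–6 experiments.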

Thoracic aorta [2] = experiment: Vasorelaxant activity in Wistar rat endothelium-denuded thoracic aortic rings assessed relaxation of 30 mM KCl-induced contraction; format: functional
Thoracic aorta [3] = experiment: Vasorelaxant activity in Wistar rat thoracic aortic rings assessed relaxation of 30 mM KCl-induced contraction in presence of KATP channel blocker glibenclamide; format: functional
Procedure, shortened: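 Female Wistar rat thoracic aorta rings under 1.8–2.0 g resting tension, pH 7.4. Glibenclamide 10 μM present continuously in bath. Contraction by 30 mM KCl, then cumulative compound addition. EC50 = concentration relaxing the KCl contraction by 50%. Mean ± SEM, n = 3–5.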

Thoracic aorta [4] = experiment: Vasorelaxant activity in Wistar rat thoracic aortic rings assessed relaxation of 80 mM KCl-induced contraction; format: functional
Procedure, shortened: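 Female Wistar rat (180–220 g) thoracic aortic rings equilibrated 75 min at 1.8–2.0 g tension, pH 7.4. Depolarized with 80 mM KCl, then compounds added cumulatively. EC50 = concentration giving 50% relaxation of the 80 mM KCl contraction. Mean ± SEM, n = 4–5.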

[5] = Inhibition of glucose-induced insulin secretion from Wistar rat pancreatic islets assessed as residual insulin release at 50 uM after 90 mins by radioimmunological assay; format: functional, Pancreatic islet
Procedure, shortened: (§1)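 Islets from adult fed Wistar rats, groups of 10 from the same batch. Preincubated 30 min at 37°C in bicarbonate salt medium with 2.8 mM glucose and 0.5% dialysed albumin, gassed O2/CO2 95:5. Then incubated 90 min at 37°C with 16.7 mM glucose plus compound. Insulin measured by radioimmunoassay against rat insulin standard. Residual secretion expressed as % of drug-free 16.7 mM glucose control.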

[6] = Inhibition of glucose-induced insulin secretion from Wistar rat pancreatic islets assessed as residual insulin release at 10 uM after 90 mins by radioimmunological assay; format: functional, Pancreatic islet; procedure, shortened: as §1
[7] = Inhibition of glucose-induced insulin secretion from Wistar rat pancreatic islets assessed as residual insulin release at 1 uM after 90 mins by radioimmunological assay; format: functional, Pancreatic islet; procedure, shortened: as §1

SMILES: O=C(Nc1nc2ccc(Br)cc2s1)Nc1ccc(C(F)(F)F)cc1Cl
EC50 (Thoracic aorta [1]): > 100 µM

SMILES: CC(C)(C)NC(=O)Nc1nc2ccc(Br)cc2s1
EC50 (Thoracic aorta [1]): 13 µM
EC50 (Thoracic aorta [2]): 12.1 µM
EC50 (Thoracic aorta [3]): 23.3 µM
EC50 (Thoracic aorta [4]): 26.9 µM
Activity [5]: 15.89%
Residual insulin secretion (% of glucose control) [6]: 77.97%

SMILES: CC(C)(C)NC(=O)Nc1nc2c(s1)CCCC2
EC50 (Thoracic aorta [1]): 75.2 µM

SMILES: O=C(NCc1ccccc1)Nc1nc2ccc(Br)cc2s1
EC50 (Thoracic aorta [1]): 64.2 µM
Activity [5]: 17.85%
Residual insulin secretion (% of glucose control) [6]: 82.97%

SMILES: N#Cc1ccc(NC(=S)Nc2nc3c(s2)CCCC3)cc1
EC50 (Thoracic aorta [1]): > 100 µM

SMILES: CCc1ccc2nc(NC(=S)NCc3ccccc3)sc2c1
EC50 (Thoracic aorta [1]): > 100 µM

SMILES: Cc1ccc2nc(NC(=S)NCc3ccccc3)sc2c1
EC50 (Thoracic aorta [1]): > 100 µM

SMILES: Cc1ccc2nc(NC(=S)NC3CCCCC3)sc2c1
EC50 (Thoracic aorta [1]): 52.1 µM

SMILES: O=C(Nc1nc2ccc([N+](=O)[O-])cc2s1)Nc1ccc(C(F)(F)F)cc1Cl
EC50 (Thoracic aorta [1]): 54.3 µM

SMILES: O=[N+]([O-])c1cccc(NC(=S)Nc2nc3c(s2)CCCC3)c1
EC50 (Thoracic aorta [1]): > 100 µM

SMILES: CC(C)(C)NC(=O)Nc1nc2ccc(C#N)cc2s1
EC50 (Thoracic aorta [1]): 2.78 µM
EC50 (Thoracic aorta [2]): 4.66 µM
EC50 (Thoracic aorta [3]): 15.6 µM
EC50 (Thoracic aorta [4]): 15 µM

SMILES: CCc1ccc2nc(NC(=O)NC(C)(C)C)sc2c1
EC50 (Thoracic aorta [1]): 25.3 µM

SMILES: N#Cc1ccc(NC(=O)Nc2nc3c(s2)CCCC3)cc1
EC50 (Thoracic aorta [1]): > 100 µM

SMILES: O=C(Nc1ccc(Cl)c(C(F)(F)F)c1)Nc1nc2c(s1)CCCC2
EC50 (Thoracic aorta [1]): > 100 µM

SMILES: CC1=Nc2ccc(Cl)cc2S(=O)(=O)N1 [DIAZOXIDE]
EC50 (Thoracic aorta [1]): 23.7 µM
EC50 (Thoracic aorta [2]): 23.2 µM
EC50 (Thoracic aorta [3]): > 100 µM
EC50 (Thoracic aorta [4]): > 100 µM
Activity [5]: 26.7%
Residual insulin secretion (% of glucose control) [6]: 73.9%
Residual insulin release (% of control) [7]: 87.5%

Further lines, with some results ahead:

EC50 (Thoracic aorta [1]): > 100 µM
SMILES: O=C(Nc1nc2ccccc2s1)Nc1ccc(C(F)(F)F)cc1Cl

EC50 (Thoracic aorta [1]): 18.5 µM
SMILES: Cc1ccc2nc(NC(=O)NC(C)C)sc2c1

EC50 (Thoracic aorta [1]): > 100 µM
SMILES: O=C(Nc1ccc(Cl)cc1)Nc1nc2c(s1)CCCC2

EC50 (Thoracic aorta [1]): > 100 µM
SMILES: CCc1ccc2nc(NC(=O)NCc3ccccc3)sc2c1

EC50 (Thoracic aorta [1]): 15.7 µM
EC50 (Thoracic aorta [2]): 17.8 µM
EC50 (Thoracic aorta [4]): 36.4 µM
SMILES: CC(C)NC(=O)Nc1nc2ccc([N+](=O)[O-])cc2s1
Activity [5]: 8.52%
Residual insulin secretion (% of glucose control) [6]: 62.03%

EC50 (Thoracic aorta [1]): 10.8 µM
EC50 (Thoracic aorta [2]): 14.8 µM
EC50 (Thoracic aorta [3]): 19.5 µM
EC50 (Thoracic aorta [4]): 31 µM
SMILES: CC(C)(C)NC(=O)Nc1nc2ccc([N+](=O)[O-])cc2s1
Activity [5]: 11.77%
Residual insulin secretion (% of glucose control) [6]: 30.98%
Residual insulin release (% of control) [7]: 83.52%

EC50 (Thoracic aorta [1]): 2.11 µM
EC50 (Thoracic aorta [2]): 4.75 µM
EC50 (Thoracic aorta [3]): 19.6 µM
EC50 (Thoracic aorta [4]): 14.2 µM
SMILES: CCCCCNC(=O)Nc1nc2ccc([N+](=O)[O-])cc2s1

EC50 (Thoracic aorta [1]): > 100 µM
SMILES: CCc1ccc2nc(NC(=O)Nc3ccc(C(F)(F)F)cc3Cl)sc2c1

EC50 (Thoracic aorta [1]): 24.4 µM
SMILES: CCc1ccc2nc(NC(=O)NC(C)C)sc2c1

EC50 (Thoracic aorta [1]): 47.6 µM
SMILES: CC(C)NC(=O)Nc1nc2c(s1)CCCC2

EC50 (Thoracic aorta [1]): 22.8 µM
SMILES: CC(C)NC(=O)Nc1nc2ccc(Br)cc2s1

EC50 (Thoracic aorta [1]): > 100 µM
SMILES: CC(C)NC(=S)Nc1nc2c(s1)CCCC2

EC50 (Thoracic aorta [1]): > 100 µM
SMILES: N#Cc1ccc(NC(=O)Nc2nc3ccc(Br)cc3s2)cc1
Activity [5]: 10.68%
Residual insulin secretion (% of glucose control) [6]: 11.03%
Residual insulin release (% of control) [7]: 60.5%

EC50 (Thoracic aorta [1]): 14.8 µM
SMILES: CCCCCNC(=O)Nc1nc2ccc(C#N)cc2s1

EC50 (Thoracic aorta [1]): > 100 µM
SMILES: CCc1ccc2nc(NC(=S)Nc3cccc([N+](=O)[O-])c3)sc2c1

EC50 (Thoracic aorta [1]): 35.5 µM
SMILES: CC(C)NC(=O)Nc1nc2ccccc2s1

EC50 (Thoracic aorta [1]): 0.39 µM
EC50 (Thoracic aorta [3]): 8.02 µM
EC50 (Thoracic aorta [4]): 92.1 µM
SMILES: CC(N/C(=N\C#N)Nc1ccncc1)C(C)(C)C (stereo not drawn) [PINACIDIL ANHYDROUS]
Activity [5]: 88.8%
Residual insulin release (% of control) [7]: 97.7%
